Test results reported in ChEMBL document CHEMBL1153453, “Schiff bases of 3-formylchromone as thymidine phosphorylase inhibitors” (Bioorg Med Chem, 2009).
pIC50: −log10 of the molar value.

Biological target: Thymidine phosphorylase (Escherichia coli K-12, UniProt P07650)
Test: Inhibition of Escherichia coli thymidine phosphorylase
Conditions: not given; call rule not given here
In short: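 E. coli thymidine phosphorylase, 0.05 or 0.002 U, in potassium phosphate buffer pH 7.4, preincubated with test compound 10 min at 25 °C. A 290 nm pre-read was then taken, substrate added (1.5 mM stock), and absorbance at 290 nm read after 10, 20 and 30 min. Increasing compound concentrations were tested in triplicate. IC50 was calculated from the inhibition data.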

Thymidine phosphorylase, sequence (P07650 whole entry): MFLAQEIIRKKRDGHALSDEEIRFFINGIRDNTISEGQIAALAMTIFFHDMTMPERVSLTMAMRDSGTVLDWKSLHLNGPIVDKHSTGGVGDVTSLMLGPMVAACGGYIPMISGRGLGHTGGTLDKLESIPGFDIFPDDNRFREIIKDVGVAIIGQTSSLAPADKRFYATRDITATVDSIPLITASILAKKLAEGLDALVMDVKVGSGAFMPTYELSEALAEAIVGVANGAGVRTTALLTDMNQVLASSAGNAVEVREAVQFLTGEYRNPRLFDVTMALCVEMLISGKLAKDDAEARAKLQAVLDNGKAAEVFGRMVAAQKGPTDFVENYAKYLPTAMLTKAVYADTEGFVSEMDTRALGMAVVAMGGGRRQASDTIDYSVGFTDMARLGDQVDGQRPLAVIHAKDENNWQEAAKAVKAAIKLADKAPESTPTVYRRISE

SMILES	IC50
Cc1cccc(C)c1/N=C/c1coc2ccccc2c1=O	Not Active
CC(C)(C)NC(NC(C)(C)C)c1coc2ccccc2c1=O	Not Active
O=c1c(/C=N/c2ccncc2)coc2ccccc12	Not Active
O=c1c(/C=N/c2cccnc2)coc2ccccc12	Not Active
COc1cccc(/N=C/c2coc3ccccc3c2=O)c1	Not Active

Other lines, results leading:

IC50	SMILES
Not Active	Cc1ccc(/N=C/c2coc3ccccc3c2=O)cc1
Not Active	COc1cc([N+](=O)[O-])ccc1/N=C/c1coc2ccccc2c1=O
Not Active	O=C(O)c1ccccc1/N=C/c1coc2ccccc2c1=O

Same assay, conditions: read-out: IC50

SMILES	pIC50
Cc1cccc([N+](=O)[O-])c1/N=C/c1coc2ccccc2c1=O	3.32
COc1cc(/N=C/c2coc3ccccc3c2=O)ccc1C	4.70
O=c1c(/C=N/CC/N=C/c2coc3ccccc3c2=O)coc2ccccc12	3.82
CCC(=O)N/N=C/c1coc2ccccc2c1=O	3.84
O=c1c(/C=N/c2ncccc2O)coc2ccccc12	3.47

Further lines, results first:

pIC50	SMILES
4.12	O=C(c1ccccc1)c1cc(Cl)ccc1/N=C/c1coc2ccccc2c1=O
4.17	Cc1cccc(/N=C/c2coc3ccccc3c2=O)c1
4.39	O=c1c(/C=N/c2ccc(Cl)cc2Cl)coc2ccccc12
3.33	O=c1c(/C=N/C(CO)Cc2ccccc2)coc2ccccc12 (configuration not stated)
